Measurements: ChEMBL document CHEMBL1914453, “1,1-Diarylalkenes as anticancer agents: dual inhibitors of tubulin polymerization and phosphodiesterase 4” (Bioorg Med Chem, 2011)

Columns and labels:
HCT-116 [1] = assay: Cytotoxicity against human HCT116 cells assessed as reduction of [3H]thymidine incorporation after 72 hrs by scintillation counting; type: functional, cell-based
Summary of the method: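 HCT-116 cells were seeded 24 h before compound and treated with serial dilutions in triplicate for 72 h at 37 °C. [³H]thymidine (1 µCi per well) was added for the last 6 h, and incorporation was read by scintillation counting. IC50 came from nonlinear sigmoidal regression (top 100%, bottom 0%, variable slope). Values are means of at least three independent determinations, with SEM from the individual IC50s.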

Phosphodiesterase 4 = Phosphodiesterase 4 (Homo sapiens, UniProt P27815+Q08499+Q07343+Q08493); assay: Inhibition of human PDE4 expressed in U937 cells using [3H]cAMP as substrate after 30 mins; details: u-937
Summary of the method: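 PDE4 was purified from U937 human monocytic cells by gel filtration. Reactions ran in 50 mM Tris–HCl pH 7.5 with 5 mM MgCl₂, 1 µM cAMP and 10 nM [³H]-cAMP for 30 min at 30 °C. They were stopped by boiling, treated with snake venom (1 mg/ml) and separated on ion-exchange resin. Substrate consumption stayed below 15%. IC50 values are means of at least three determinations, with SEM.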

PBMC = assay: Inhibition of LPS-induced TNFalpha production in human PBMC preincubated 1 hr prior to LPS stimulation measured after 18 to 20 hrs by ELISA; type: functional, cell-based
Summary of the method: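 PBMC were isolated by Ficoll-Hypaque density centrifugation and plated at 2 × 10⁵ cells in triplicate. Compounds in DMSO (0.25% final) were added 1 h before stimulation with LPS from S. abortus equi at 1 ng/ml. After 18–20 h at 37 °C in 5% CO₂, supernatant TNF-α was measured by ELISA. IC50 values are means of at least three determinations.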

Plasma [2] = assay: Stability in human plasma assessed as formation of (E/Z)-3-(3-Ethoxy-4-methoxyphenyl)-3-(3-hydroxy-4- methoxyphenyl)acrylonitrile […] by LC-MS/MS analysis; type: ADME, cell-free; details: 20 min
[3] = Inhibition of tubulin polymerization at 5 uM after 60 mins by spectrophotometry
[4] = Inhibition of tubulin polymerization at 10 uM after 60 mins by spectrophotometry
HCT-116 [5] = assay: Antitumor activity against human HCT116 cells xenografted in SCID mouse assessed as reduction in tumor volume at 20 mg/kg, ip qd measured twice weekly relative to control; type: functional; design: scale not given: the % may be the effect or the level left; details: route intraperitoneal
Summary of the method: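 Female SCID mice, 6–8 weeks old, inoculated s.c. in the right hind leg with 2 × 10⁶ HCT-116 cells in sterile PBS. On day 8, mice with 75–125 mm³ tumors were randomized and dosed ip in CMC-Tween vehicle (0.5% carboxymethylcellulose, 0.25% Tween 80 in water). Tumors were measured twice weekly by caliper, volume W² × L / 2, and compared with vehicle.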

[6] = Solubility of the compound at pH 5 after 4 hrs by UV-Vis spectrophotometry; type: physicochemical; details: buffer
Summary of the method: (§1)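 A suspension of about 1 mg/mL (0.5 mL) in pH 5.0 or pH 7.4 buffer was stirred at 400 rpm for 4 h and then filtered. Concentration was determined by UV-vis plate reading (200–400 nm) against standard curves for each compound. Replicate measurements were made at pH 5.0.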

[7] = Solubility of the compound at pH 7.4 after 4 hrs by UV-Vis spectrophotometry; type: physicochemical; details: buffer; summary of the method: as §1
Plasma [8] = assay: Stability in human plasma assessed as formation of (E/Z)-3-(3-Amino-4-methoxyphenyl)-3-(3-ethoxy-4- methoxyphenyl)acrylonitrile by LC-MS/MS analysis; type: ADME, cell-free
Summary of the method: (§2)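 Analogs were incubated in human plasma at 37 °C and sampled at 0, 0.5, 1, 2, 3, 4, 6, 8 and 24 h. Samples were quenched in acetonitrile with 0.1% formic acid and internal standard, centrifuged, and analysed by LC–MS/MS in MRM mode on a C18 monolithic column with an aqueous acetonitrile/0.1% formic acid gradient. Percentage remaining was taken from analyte/IS peak-area ratios relative to time zero.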

[9] = Stability in human plasma assessed as half life by LC-MS/MS analysis; type: ADME, cell-free; summary of the method: as §2

Row | Structure (SMILES) | IC50 (HCT-116 [1]) | IC50 (Phosphodiesterase 4) | IC50 (PBMC) | also measured
1 | COc1cc(OC)cc(C(=CC(C)=O)c2ccc(OC)c(OC)c2)c1 | > 10000 nM | 140 nM | 750 nM | –
2 | COc1ccc(C(=CC#N)c2ccc(OC)c(OC)c2)cc1 | 24 nM | 190 nM | 350 nM | –
3 | CCOc1cc(C(=CC#N)c2ccc(OC)c(OC(=O)[C@H](C)N)c2)ccc1OC.Cl | 17 nM | 69 nM | 57 nM | Stability (Plasma [2]): Unstable
4 | C=C(c1cc(OC)cc(OC)c1)c1ccc(OC)c(N)c1 | 13 nM | > 10000 nM | 330 nM | –
5 | COc1cc(OC)cc(C(=CC#N)c2ccc(OC)c(N)c2)c1 | 1.4 nM | 9800 nM | 11 nM | inhibition [3]: 76%
6 | COc1cccc(C(=CC#N)c2ccc(OC)c(OC)c2)c1 | 310 nM | 160 nM | 660 nM | –
7 | CCOc1cc(C(=CC#N)c2ccc(OC)c(OCC)c2)ccc1OC | 440 nM | 70 nM | 48 nM | –
8 | C=C(c1cc(OC)cc(OC)c1)c1ccc(OC)c(OC)c1 | > 10000 nM | 2200 nM | 4800 nM | –
9 | COc1cc(OC)cc(/C(=C/C#N)c2ccc(OC)c(OC)c2)c1 | 110 nM | 730 nM | 650 nM | –
10 | COc1cc(C(=CC#N)c2cc(OC)c(OC)c(OC)c2)cc(OC)c1OC | > 10000 nM | 2400 nM | 870 nM | –
11 | CCOc1cc(C(=CC#N)c2ccc(OC)c(OC(=O)CN)c2)ccc1OC.Cl | 19 nM | 49 nM | 58 nM | Stability (Plasma [2]): Unstable
12 | COc1ccc(/C=C\c2cc(OC)c(OC)c(OC)c2)cc1O [COMBRETASTATIN A4] | 0.74 nM | > 10000 nM | 11 nM | inhibition [3]: 88%
13 | CCOc1cc(C(=CC#N)c2ccc(S(C)(=O)=O)cc2)ccc1OC | > 10000 nM | 200 nM | 130 nM | –
14 | CCOc1cc(C(=CC#N)c2ccc(NC)cc2)ccc1OC | 55 nM | 41 nM | 140 nM | –
15 | COc1cc(OC)cc(C(=CC(N)=O)c2ccc(OC)c(OC)c2)c1 | > 10000 nM | 6700 nM | 5500 nM | –
16 | C=C(c1ccc(OC)c(O)c1)c1ccc(OC)c(OCC)c1 | 36 nM | 380 nM | 29 nM | –
17 | COc1ccc(C(=CC#N)c2cc(OC)c(OC)c(OC)c2)cc1N | 1.8 nM | > 10000 nM | 200 nM | –
18 | CCOc1cc(C(=CC#N)c2ccc(OC)c(-n3cccc3)c2)ccc1OC | 49 nM | 70 nM | 67 nM | –
19 | CCOc1cc(C(=C(F)F)c2ccc(OC)c(O)c2)ccc1OC | 74 nM | 360 nM | 54 nM | –
20 | CCOc1cc(C(=CC#N)c2ccc(N(C)C)cc2)ccc1OC | 31 nM | 52 nM | 130 nM | –
21 | COc1cc(OC)cc(C(=CC#N)c2ccc(OC)c(NC(C)=O)c2)c1 | 92 nM | > 10000 nM | 66 nM | inhibition [3]: 46%; inhibition [4]: 74%
22 | CCOc1cc(C(=CC#N)c2cccc(OC)c2)ccc1OC | 450 nM | 110 nM | 230 nM | –
23 | CCOc1cc(C(=CC#N)c2cc(OC)cc(OC)c2)ccc1OC | 34 nM | 54 nM | 43 nM | inhibition [3]: 48%; inhibition [4]: 59%; Activity (HCT-116 [5]): 16%
24 | COc1cc(OC)cc(C(=CC(=O)O)c2ccc(OC)c(OC)c2)c1 | > 10000 nM | > 10000 nM | > 10000 nM | –
25 | CC=C(c1ccc(OC)c(N)c1)c1ccc(OC)c(OCC)c1 | 110 nM | 590 nM | 2800 nM | –
26 | CCOc1cc(C(=CC#N)c2ccc(OC)c(N)c2)ccc1OC | 19 nM | 47 nM | 31 nM | inhibition [3]: 65%; inhibition [4]: 76%; solubility at 4 h [6]: < 3 µg/mL; solubility at 4 h [7]: < 3 µg/mL

Row | Structure (SMILES) | IC50 (HCT-116 [1]) | IC50 (Phosphodiesterase 4) | IC50 (PBMC) | also measured
27 | COC=C(c1cc(OC)cc(OC)c1)c1ccc(OC)c(OC)c1 | > 10000 nM | 3600 nM | 6300 nM | –
28 | COc1cc(OC)cc(C(=Cc2ccccc2)c2ccc(OC)c(O)c2)c1 | > 10000 nM | > 10000 nM | > 10000 nM | –
29 | CCOc1cc(C(=CC#N)c2ccc(OC)c(C)c2)ccc1OC | 87 nM | 82 nM | 100 nM | –
30 | COc1cc(OC)cc(C(=CC#N)c2ccccc2)c1 | 970 nM | 1900 nM | 2400 nM | –
31 | CC=C(c1cc(OC)cc(OC)c1)c1ccc(OC)c(O)c1 | 30 nM | > 10000 nM | 150 nM | –
32 | CC=C(c1cc(OC)cc(OC)c1)c1ccc(OC)c(OC)c1 | 480 nM | 1500 nM | 2600 nM | –
33 | COc1cc(OC)cc(C(=CC#N)c2ccc(OC)c(O)c2)c1 | 2.5 nM | 2400 nM | 1.2 nM | inhibition [3]: 77%
34 | COC(=O)C=C(c1cc(OC)cc(OC)c1)c1ccc(OC)c(OC)c1 | > 10000 nM | 1300 nM | 5400 nM | –
35 | CCOc1cc(C(=CC#N)c2ccc(OC)c(NC(=O)[C@H](C)N)c2)ccc1OC.Cl | 40 nM | 150 nM | 27 nM | Stability (Plasma [8]): Stable; half-life [9]: 27 h; solubility at 4 h [6]: 1040 µg/mL; solubility at 4 h [7]: 405 µg/mL
36 | COc1ccc(C(=CC#N)c2ccc(OC)c(OC)c2)cc1OC | 140 nM | 310 nM | 600 nM | –
37 | CCOc1cc(C(=CC#N)c2ccc(OC)c(OC)c2)ccc1OC | 200 nM | 83 nM | 180 nM | –
38 | CCOc1cc(C(=CC#N)c2ccc(OC)c(O)c2)ccc1OC | 15 nM | 91 nM | 44 nM | –
39 | CCOc1cc(C(=CC#N)c2ccc(OC)c(OC(=O)[C@@H](N)C(C)C)c2)ccc1OC.Cl | 22 nM | 120 nM | 67 nM | Stability (Plasma [2]): Unstable
40 | C#CC=C(c1cc(OC)cc(OC)c1)c1ccc(OC)c(OC)c1 | > 10000 nM | 3500 nM | 7200 nM | –
41 | COc1cc(OC)cc(C(=CCCN(C)C)c2ccc(OC)c(OC)c2)c1 | > 10000 nM | > 10000 nM | > 10000 nM | –
42 | CCC=C(c1cc(OC)cc(OC)c1)c1ccc(OC)c(OC)c1 | > 10000 nM | 2000 nM | > 10000 nM | –
43 | C=C(c1cc(OC)cc(OC)c1)c1ccc(OC)c(O)c1 | 21 nM | > 10000 nM | 3000 nM | –
44 | C=C(c1ccc(OC)c(N)c1)c1ccc(OC)c(OCC)c1 | 38 nM | 680 nM | 380 nM | –
45 | CCOc1cc(C(=CC#N)c2ccc(OC)c(OC(=O)N(C)C)c2)ccc1OC | > 10000 nM | 120 nM | 240 nM | –
46 | CCOc1cc(C(=CC#N)c2ccc(OC)c(F)c2)ccc1OC | 130 nM | 70 nM | 31 nM | –
47 | COc1ccc(C(=CC#N)c2cc(OC)c(OC)c(OC)c2)cc1OC | 41 nM | 1800 nM | 540 nM | –
48 | COc1cc(OC)cc(C(=CC#N)c2ccc(OC)c(OC)c2)c1 | 18 nM | 350 nM | 270 nM | inhibition [3]: 65%; inhibition [4]: 84%
49 | COc1cc(OC)cc(/C(=C\C#N)c2ccc(OC)c(OC)c2)c1 | 11 nM | 150 nM | 93 nM | –
50 | COc1cccc(C(=CC#N)c2cc(OC)cc(OC)c2)c1 | 15 nM | 3400 nM | 290 nM | inhibition [3]: 67%; inhibition [4]: 88%
51 | COc1ccc(C(=CC#N)c2cc(OC)cc(OC)c2)cc1 | 1.2 nM | 3800 nM | 440 nM | –
